Results reported in ChEMBL document CHEMBL1811771, “Synthesis and antimycobacterial activities of non-purine analogs of 6-aryl-9-benzylpurines: Imidazopyridines, pyrrolopyridines, benzimidazoles, and indoles” (Bioorg Med Chem, 2011).
Values after ≈ are worked out from the molar mass of the structure shown.

What was measured:
[1] = system: Mycobacterium tuberculosis; experiment: Antimycobacterial activity against Mycobacterium tuberculosis H37Rv after 4 days by MABA assay; type: functional; settings: 96 h
Staphylococcus aureus = experiment: Antimicrobial activity against Staphylococcus aureus ATCC 29213 by broth microdilution method; type: functional
Procedure, shortened: (§1)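 Broth microdilution in cation-adjusted Mueller-Hinton broth against the QC strain, following the standard method for inoculum preparation and incubation. Samples were serially diluted twofold from 16 to 0.125, in triplicate, with DMSO as solvent and diluent. A gentamicin accuracy control was made up in water and diluted in broth. MIC was the lowest concentration giving complete growth inhibition, read by eye.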

Escherichia coli = experiment: Antimicrobial activity against Escherichia coli ATCC 25922 by broth microdilution method; type: functional; procedure, shortened: as §1
[2] = system: Mycobacterium tuberculosis; experiment: Antimycobacterial activity against Mycobacterium tuberculosis H37Rv at 128 uM after 4 days by MABA assay; type: functional
[3] = system: Mycobacterium tuberculosis; experiment: Antimycobacterial activity against Mycobacterium tuberculosis H37Rv transfected with pFPCA-luxAB grown under anaerobic condition for 10 days followed by 24 hrs incubation under aerobic condition by LORA assay; type: functional
Vero [4] = experiment: Cytotoxicity against african green monkey Vero cells; type: ADME, cell-based; settings: Chlorocebus sabaeus
Vero [5] = experiment: Cytotoxicity against african green monkey Vero cells at 128 uM; type: cell-based; settings: chlorocebus sabaeus
[6] = Selectivity index, ratio of EC50 for african green monkey VERO cells to MIC for Mycobacterium tuberculosis H37Rv; type: functional
[7] = system: Mycobacterium tuberculosis; experiment: Antimycobacterial activity against Mycobacterium tuberculosis H37Rv transfected with pFPCA-luxAB at 128 uM with pFPCA-luxAB grown under anaerobic condition for 10 days followed by 24 hrs incubation under aerobic condition by LORA assay; type: functional
[8] = system: Mycobacterium tuberculosis; experiment: Antimycobacterial activity against Mycobacterium tuberculosis H37Rv at 21 uM after 4 days by MABA assay; type: functional; settings: 96 h

Structure (SMILES)	MIC [1] [µM]	MIC (Staphylococcus aureus) [µg/mL]	MIC (Escherichia coli) [µg/mL]	MIC [3] [µM]	also measured
COc1ccc(Cn2ccc3c(-c4ccco4)ncnc32)cc1	0.16 (≈ 0.0489 µg/mL)	–	–	–	–
COc1ccc(Cn2ccc3c(-c4ccco4)nc(Cl)nc32)cc1	0.08 (≈ 0.0272 µg/mL)	–	–	–	–
COc1ccc(Cn2cnc3c(-c4ccco4)ccnc32)cc1	63 (≈ 19.2 µg/mL)	> 16	> 16	–	–
COc1ccc(Cn2cnc3c(-c4ccco4)cc(Cl)nc32)cc1	> 128	> 16	> 16	–	Activity [2]: 37%
COc1ccc(Cn2cnc3c(-c4ccco4)nccc32)cc1	0.84 (≈ 0.256 µg/mL)	> 16	> 16	80 (≈ 24.4 µg/mL)	IC50 (Vero [4]): > 128 µM; Activity (Vero [5]): 0%; Selectivity Index [6]: >150
COc1ccc(Cn2cnc3c(-c4ccco4)nc(Cl)cc32)cc1	0.16 (≈ 0.0544 µg/mL)	> 16	> 16	48 (≈ 16.3 µg/mL)	IC50 (Vero [4]): > 128 µM; Activity (Vero [5]): 30%; Selectivity Index [6]: >800
COc1ccc(Cn2ccc3c(-c4ccco4)ccnc32)cc1	44 (≈ 13.4 µg/mL)	> 16	> 16	–	–
COc1ccc(Cn2ccc3c(-c4ccco4)cc(Cl)nc32)cc1	> 128	> 16	> 16	–	Activity [2]: 86%
COc1ccc(Cn2ccc3c(-c4ccco4)nccc32)cc1	1.4 (≈ 0.426 µg/mL)	> 16	> 16	28 (≈ 8.52 µg/mL)	IC50 (Vero [4]): 12 µM; Selectivity Index [6]: 8.6
COc1ccc(Cn2ccc3c(-c4ccco4)nc(Cl)cc32)cc1	0.09 (≈ 0.0305 µg/mL)	> 16	> 16	> 128	Activity [7]: 53%; IC50 (Vero [4]): 58 µM; Selectivity Index [6]: 644
COc1ccc(Cn2cnc3c(-c4ccco4)cccc32)cc1	29 (≈ 8.83 µg/mL)	> 16	> 16	–	–
COc1ccc(Cn2ccc3c(-c4ccco4)cccc32)cc1	> 21	> 16	> 16	–	inhibition at 21 µM [8]: 0%
COc1ccc(Cn2cnc3c(-c4ccco4)ncnc32)cc1	2.1 (≈ 0.643 µg/mL)	–	–	–	–
COc1ccc(Cn2cnc3c(-c4ccco4)nc(Cl)nc32)cc1	0.36 (≈ 0.123 µg/mL)	–	–	–	–
NNC(=O)c1ccncc1 [ISONIAZID]	0.28 (≈ 0.0384 µg/mL)	–	–	> 128	–
O=[N+]([O-])c1cn2c(n1)OC[C@@H](OCc1ccc(OC(F)(F)F)cc1)C2 [PRETOMANID]	0.44 (≈ 0.158 µg/mL)	–	–	3.11 (≈ 1.12 µg/mL)	–
CO[C@H]1/C=C/O[C@@]2(C)Oc3c(C)c(O)c4c(O)c(c(/C=N/N5CCN(C)CC5)c(O)c4c3C2=O)NC(=O)/C(C)=C\C=C\[C@H](C)[C@H](O)[C@@H](C)[C@@H](O)[C@@H](C)[C@H](OC(C)=O)[C@@H]1C [RIFAMPIN]	0.09 (≈ 0.0741 µg/mL)	–	–	0.97 (≈ 0.798 µg/mL)	–
